Drawing on ChEMBL document CHEMBL1926618, “Homosecoiridoids from the flower buds of Lonicera japonica” (2011), this text covers Activity and inhibition for ten compounds.

Test [1] has as its system KETR3. As to the kind of experiment: Cytotoxicity against human Ketr3 cells at 10 uM after 96 hrs by MTT assay. Format: functional, cell-based.
In test [2] the test system is Bel-7402. As to the kind of experiment: Cytotoxicity against human Bel7402 cells at 10 uM after 96 hrs by MTT assay. It is filed as functional, cell-based. On the technique in general: Tetrazolium dyes change colour on reduction, which living cells bring about.
Test [3] concerns the target T1, Tyrosine-protein phosphatase non-receptor type 1 (Homo sapiens) (UniProt P18031).
T1 sequence (whole entry): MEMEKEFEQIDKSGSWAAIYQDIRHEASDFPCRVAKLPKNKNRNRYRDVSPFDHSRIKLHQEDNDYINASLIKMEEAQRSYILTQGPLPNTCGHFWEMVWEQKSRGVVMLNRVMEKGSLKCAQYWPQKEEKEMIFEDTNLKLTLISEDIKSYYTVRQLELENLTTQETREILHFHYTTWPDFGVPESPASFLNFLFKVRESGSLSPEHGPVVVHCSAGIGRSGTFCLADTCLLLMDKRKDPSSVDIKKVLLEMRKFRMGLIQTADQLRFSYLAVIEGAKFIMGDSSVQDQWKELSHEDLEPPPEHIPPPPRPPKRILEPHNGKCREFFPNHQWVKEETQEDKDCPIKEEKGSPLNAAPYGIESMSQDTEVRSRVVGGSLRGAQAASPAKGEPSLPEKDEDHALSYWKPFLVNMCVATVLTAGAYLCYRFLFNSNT
As to the kind of experiment: Inhibition of GST-tagged human PTP1B PTPase activity using p-NPP as substrate at 10 uM after 10 mins by spectrophotometry.

For test [4], the system named is PC-12. In words: Neuroprotective activity against glutamate-induced neurotoxicity in rat PC12 cells at 10 uM preincubated for 24 hrs prior challenge measured after 24 hrs by MTT assay. Format: functional, cell-based.
The test system of test [5] is A549. In words: Cytotoxicity against human A549 cells at 10 uM after 96 hrs by MTT assay. Format: functional, cell-based.
The subject of test [6] is HCT-8. As to the kind of experiment: Cytotoxicity against human HCT8 cells at 10 uM after 96 hrs by MTT assay. It is filed as functional, cell-based.
For test [7], the system named is MCF7. As to the kind of experiment: Cytotoxicity against human MCF7 cells at 10 uM after 96 hrs by MTT assay. Format: functional, cell-based.
Test [8] can be described thus: Antiinflammatory activity in rat polymorphonuclear leukocytes assessed as inhibition of platelet-activating factor-induced glucuronidase release at 10 uM preincubated for 15 mins before challenge by spectrophotometry. Format: functional.
In test [9] the test system is BGC-823. As to the kind of experiment: Cytotoxicity against human BGC823 cells at 10 uM after 96 hrs by MTT assay. Format: functional, cell-based.
The test system of test [10] is Liver microsomes. As to the kind of experiment: Antioxidant activity against Fe2+-cystine induced lipid peroxidation in rat liver microsomes at 10 uM. Format: functional. The following applies: Microsome.
In test [11] the test system is Human immunodeficiency virus 1. As to the kind of experiment: Antiviral activity against HIV1 infected in 293T cells at 10 uM pretreated for 15 mins prior infection measured after 48 hrs by luciferase reporter gene assay. Format: functional, organism-based.
For test [12], the target named is Signal transducer and activator of transcription 3 (Homo sapiens) (UniProt P40763). In words: Inhibition of STAT-3 activity in HELF cells at 10 uM. It is filed as cell-based. In a few lines: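 HELF cells grown in DMEM with 10% FCS under humidified 5% CO2, transfected with pSTAT-3-TA-luc firefly luciferase reporter plasmid by lipofectamine 2000. After 24 h, treated in 5% FBS with compound or DMSO for 24 h. Luciferase activity read in cell lysates by luminometer; activity expressed relative to DMSO-treated transfected cells set at 100%.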

The source made the active and inactive calls. The rule behind the calls is not given here.

Chain of Signal transducer and activator of transcription 3 (Homo sapiens) (P40763 whole entry): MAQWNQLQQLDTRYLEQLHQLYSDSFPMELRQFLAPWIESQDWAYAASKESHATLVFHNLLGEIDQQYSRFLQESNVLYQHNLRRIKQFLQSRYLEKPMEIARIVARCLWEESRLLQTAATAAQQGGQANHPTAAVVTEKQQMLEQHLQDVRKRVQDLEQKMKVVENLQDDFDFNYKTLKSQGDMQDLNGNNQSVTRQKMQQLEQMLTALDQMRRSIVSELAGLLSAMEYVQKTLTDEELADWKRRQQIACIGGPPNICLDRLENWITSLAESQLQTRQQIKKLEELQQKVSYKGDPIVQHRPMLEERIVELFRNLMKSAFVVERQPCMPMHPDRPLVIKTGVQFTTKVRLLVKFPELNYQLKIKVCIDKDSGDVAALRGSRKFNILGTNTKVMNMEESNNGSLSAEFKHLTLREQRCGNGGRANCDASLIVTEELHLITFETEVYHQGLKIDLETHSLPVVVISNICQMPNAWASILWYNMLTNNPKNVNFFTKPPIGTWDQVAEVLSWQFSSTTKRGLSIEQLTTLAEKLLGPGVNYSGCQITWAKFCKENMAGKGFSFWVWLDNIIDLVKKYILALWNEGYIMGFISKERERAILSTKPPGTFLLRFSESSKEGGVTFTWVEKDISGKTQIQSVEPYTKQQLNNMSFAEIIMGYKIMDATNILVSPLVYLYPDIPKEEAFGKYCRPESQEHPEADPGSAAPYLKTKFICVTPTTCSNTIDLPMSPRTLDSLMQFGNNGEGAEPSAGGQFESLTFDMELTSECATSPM

A word on the inhibition: it is the change of the read-out against control, counted positive when it falls. `C=C[C@H]1[C@H](O[C@@H]2O[C@H](CO)[C@@H](O)[C@H](O)[C@H]2O)OC=C(C(=O)[O-])[C@H]1/C=C/c1ccc[n+](CCO)c1` [LONIJAPOSIDE I]: the result in [1], in [2], in test [4], in test [5], in test [6] and in test [7] was inactive. In addition, the outcome in test [9], in [10] and in test [11] was inactive. In test [3], the inhibition entry is “inactive”. Also, the inhibition at 10 µM in test [8] was found to be 72.1%.
`C=C[C@H]1[C@H](O[C@@H]2O[C@H](CO)[C@@H](O)[C@H](O)[C@H]2O)OC=C(C(=O)OC)[C@H]1/C=C/c1ccc[n+](CCO)c1` [LONIJAPOSIDE J]: the result in test [1], in [2], in [4], in test [5], in test [6] and in test [7] was inactive. The outcome in test [9], in [10] and in test [11] was inactive. For the same compound, in test [3], the inhibition result is “inactive”. In addition, the inhibition at 10 µM in test [8] was less than 30%.
In the case of `C=C[C@H]1[C@H](O[C@@H]2O[C@H](CO)[C@@H](O)[C@H](O)[C@H]2O)OC=C(C(=O)[O-])[C@H]1/C=C/c1ccc[n+](CC(=O)O)c1` [LONIJAPOSIDE K], the outcome in test [1], in test [2], in test [4], in [5], in test [6] and in [7] was inactive. Besides, the outcome in [9], in test [10] and in test [11] was inactive. For the same compound, the inhibition entry in [3] is “inactive”. Also, in test [8], the inhibition at 10 µM was 54.6%.
`C=C[C@H]1[C@H](O[C@@H]2O[C@H](CO)[C@@H](O)[C@H](O)[C@H]2O)OC=C(C(=O)[O-])[C@H]1/C=C/c1ccc[n+](CCC(=O)O)c1` [LONIJAPOSIDE L]: the result in test [1], in test [2], in test [4], in [5], in test [6] and in test [7] was inactive. Moreover, the outcome in test [9], in test [10] and in test [11] was inactive. Also, the inhibition result in test [3] is “inactive”. Besides, the inhibition at 10 µM in [8] was less than 30%.
For `C=C[C@H]1[C@H](O[C@@H]2O[C@H](CO)[C@@H](O)[C@H](O)[C@H]2O)OC=C(C(=O)[O-])[C@H]1/C=C/c1ccc[n+](CCCC(=O)O)c1` [LONIJAPOSIDE M], the result in [1], in test [2], in test [4], in test [5], in [6] and in test [7] was inactive. In addition, the outcome in test [9], in test [10] and in test [11] was inactive. In addition, the inhibition entry in test [3] is “inactive”. The inhibition at 10 µM in test [8] is less than 30%.
For `C=C[C@H]1[C@H](O[C@@H]2O[C@H](CO)[C@@H](O)[C@H](O)[C@H]2O)OC=C(C(=O)OC)[C@H]1/C=C/c1ccc[n+](CCCC(=O)[O-])c1` [LONIJAPOSIDE N], the outcome in test [1], in test [2], in test [4], in test [5], in test [6] and in [7] was inactive. For the same compound, the outcome in test [9], in test [10] and in test [11] was inactive. The inhibition entry in test [3] was “inactive”. Also, the inhibition at 10 µM in test [8] is less than 30%.
As for `O=C(O)C1=CO[C@@H](O[C@@H]2O[C@H](CO)[C@@H](O)[C@H](O)[C@H]2O)[C@H]2[C@@H]1C[C@@H]1C[C@H]2OC=C1c1ccccc1` [LONIPHENYRUVIRIDOSIDE A], the result in [1], in [2], in [4], in test [5], in [6] and in test [7] was inactive. For the same compound, the outcome in test [9], in [10] and in [11] was inactive. Further, in [3], the inhibition result is “inactive”. The compound further had an inhibition in [12] of 45.7%. Moreover, the inhibition at 10 µM in [8] was less than 30%.
For the compound `C=C[C@H]1[C@H](O[C@@H]2O[C@H](CO)[C@@H](O)[C@H](O)[C@H]2O)OC=C2C(=O)O[C@@H](/C(=C(/O)C(=O)O)c3ccccc3)C[C@H]21` [LONIPHENYRUVIRIDOSIDE B], the result in [1], in [2], in test [4], in test [5], in test [6] and in test [7] was inactive. Further, the outcome in [9], in [10] and in test [11] was inactive. The inhibition result in [3] is “inactive”. Besides, in test [12], the inhibition came out at 25.8%. Also, the inhibition at 10 µM in test [8] is less than 30%.
On to `C=C[C@H]1[C@H](O[C@@H]2O[C@H](CO)[C@@H](O)[C@H](O)[C@H]2O)OC=C2C(=O)O[C@H](/C(=C(/O)C(=O)O)c3ccccc3)C[C@@H]21` [LONIPHENYRUVIRIDOSIDE C], for which the outcome in [1], in test [2], in test [4], in [5], in test [6] and in test [7] was inactive. Further, the result in test [9], in test [10] and in test [11] was inactive. For the same compound, the inhibition entry in test [3] is “inactive”. In addition, the inhibition in [12] was found to be 30.9%. The inhibition at 10 µM in [8] was less than 30%.
On to `C=C[C@H]1[C@H](O[C@@H]2O[C@H](CO)[C@@H](O)[C@H](O)[C@H]2O)OC=C(C(=O)O)[C@H]1C[C@H]1OC(=O)C(O)=C1c1ccccc1` [LONIPHENYRUVIRIDOSIDE D], for which the result in test [1], in test [2], in test [4], in test [5], in test [6] and in test [7] was inactive. Moreover, the result in [9], in test [10] and in test [11] was inactive. Moreover, in [3], the inhibition entry is “inactive”. Moreover, the inhibition in [12] stood at 48.8%. The inhibition at 10 µM in [8] was less than 30%.
